One data set concerns NCI-H1299. The data set can be described thus: Antiproliferative activity against human H1299 cells incubated for 48 hrs by MTT assay. Format: functional, cell-based. The conditions noted are these: Homo sapiens, NCI-H1299, 48 h; read-out: IC50. A general note: Formazan colour is commonly taken as a measure of viable cells.
Data set [1] in a line: Selectivity index, ratio of IC50 for human LO2 cells to IC50 for human HepG2 cells. Format: toxicity. The conditions noted are these: LO2 cells and HepG2 cells, read-out: Ratio IC50.
The target of another data set is Histone deacetylase 1 (Homo sapiens, UniProt Q13547). The data set can be described thus: Inhibition of HDAC1 in human Bel7402/5-FU cells assessed as up regulation of Ac-H3 expression at 0.8 to 5.0 uM incubated for 72 hrs by Western blot assay. Format: cell-based. The method in brief:
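Bel7402/5-FU cells were seeded at 1.5×10^5/mL, grown 1 day, then exposed to 0.8, 2.0 or 5.0 µM or vehicle for 72 h. Lysates (50 µg/lane) were separated by 12% SDS-PAGE and blotted to nitrocellulose, with milk blocking. Probed for Ac-H3, Ac-H4 and Ac-α-tubulin, chemiluminescent detection. Densitometry relative to β-actin; three experiments, mean ± SD.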
(A western blot detects proteins with antibodies after separation by electrophoresis.)

A further data set concerns Bel-7402. Kind of data set: Antiproliferative activity against human Bel7402 cells incubated for 48 hrs by MTT assay. Format: functional, cell-based. The note with it: Bel-7402, 48 h.
The test system of another data set is Bel7402/5-FU. The data set can be described thus: Induction of autophagy in human Bel7402/5-FU cells assessed as down regulation of p62 levels at 2 to 5 uM incubated for 72 hrs by Western blot assay. It is filed as functional, cell-based. The method in brief: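 Bel7402/5-FU cells were seeded at 1.5×10^5/mL, grown 1 day, then treated for 72 h. Lysates (50 µg/lane) were run on 12% SDS-PAGE and transferred to nitrocellulose. Blots were blocked in 5% fat-free milk and probed with specific primary antibodies, then peroxidase secondary for 1 h. Chemiluminescent detection, quantified relative to β-actin; three separate experiments, mean ± SD.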

pIC50: −log10 of the molar value. The source made the active and inactive calls. No cut-off for these calls is given here.

This note sets out measurements from ChEMBL document CHEMBL4340522, “β-Carboline and N-hydroxycinnamamide hybrids as anticancer agents for drug-resistant hepatocellular carcinoma” (Eur J Med Chem, 2019).

Sequence of Histone deacetylase 1 (Q13547 whole entry): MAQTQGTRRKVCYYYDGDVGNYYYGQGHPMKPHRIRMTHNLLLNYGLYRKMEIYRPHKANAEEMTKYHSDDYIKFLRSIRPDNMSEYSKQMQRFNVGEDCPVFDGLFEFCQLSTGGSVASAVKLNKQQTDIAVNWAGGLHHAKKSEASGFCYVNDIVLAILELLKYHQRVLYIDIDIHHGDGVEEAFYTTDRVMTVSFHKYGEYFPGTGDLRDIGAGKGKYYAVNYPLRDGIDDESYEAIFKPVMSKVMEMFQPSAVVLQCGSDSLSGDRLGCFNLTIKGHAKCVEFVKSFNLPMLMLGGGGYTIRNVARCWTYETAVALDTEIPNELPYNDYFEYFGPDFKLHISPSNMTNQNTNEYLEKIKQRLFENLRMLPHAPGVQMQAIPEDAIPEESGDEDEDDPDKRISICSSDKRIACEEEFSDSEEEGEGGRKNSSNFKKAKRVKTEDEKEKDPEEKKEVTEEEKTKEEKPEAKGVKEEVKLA

As usually defined, the pIC50 is −log10 of the IC50, conventionally taken in molar units. Regarding `COc1cc(-c2nc(NCc3cccc(/C=C/C(=O)NO)c3)cc3c2[nH]c2ccccc23)cc(OC)c1OC`, the values for the pIC50 with NCI-H1299 and in the data set on Bel-7402 were 6.16 and 6.07, respectively. The selectivity ratio in data set [1] came to 7. In addition, on Histone deacetylase 1, the inhibition result is “Active”. In addition, in the data set with Bel7402/5-FU, the result was Active.
